The values that follow come from ChEMBL document CHEMBL1123478, “Synthesis and antineoplastic activity of bis[[[(alkylamino)carbonyl]oxy]methyl]-substituted 3-pyrrolines as prodrugs of tumor inhibitory pyrrole bis(carbamates)” (1986).

The subject of experiment [1] is Mus musculus. Briefly: Body weight difference the relation of the test animal to control animal weight was calculated at the 100 mg/kg doses. It is filed as functional. The procedure, abridged:
(§1)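 P388 leukemia ascitic fluid implanted intraperitoneally into CD2F1 mice. Dosing was intraperitoneal, starting 24 h after inoculation, once daily for five doses, as a suspension in saline and Tween 80 made fresh each day. Some compounds were given in Klucel (hydroxypropylcellulose) or in saline/Tween/alcohol instead. Acute toxicity was checked on day 5 and the study was evaluated on day 30.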

Experiment [2] relates to Mus musculus. Nature of the experiment: Body weight difference the relation of the test animal to control animal weight was calculated at the 200 mg/kg doses. In kind it is functional. The procedure, abridged: as §1
The subject of experiment [3] is Mus musculus. Nature of the experiment: Body weight difference the relation of the test animal to control animal weight was calculated at the 400 mg/kg doses. It is filed as functional. The procedure, abridged: as §1
The test system of experiment [4] is Mus musculus. Briefly: Body weight difference the relation of the test animal to control animal weight was calculated at the 50 mg/kg doses. It is filed as functional. The procedure, abridged:
as §1

Experiment [5] relates to P388. Briefly: Compound was tested for antitumor activity against P388 lymphocytic leukemia at the dose 100 mg/kg. In kind it is functional, Mus musculus. Put shortly:
as §1

In experiment [6] the test system is P388. Nature of the experiment: Compound was tested for antitumor activity against P388 lymphocytic leukemia at the dose 200 mg/kg. In kind it is functional, Mus musculus. Put shortly:
as §1

Experiment [7] has as its system P388. Briefly: Compound was tested for antitumor activity against P388 lymphocytic leukemia at the dose 400 mg/kg. In kind it is functional, Mus musculus. The procedure, abridged: as §1
Experiment [8] relates to P388. Briefly: Compound was tested for antitumor activity against P388 lymphocytic leukemia at the dose 50 mg/kg. In kind it is functional, Mus musculus. The procedure, abridged:
as §1

In experiment [9] the test system is Mus musculus. Nature of the experiment: Body weight difference the relation of the test animal to control animal weight was calculated at the 120 mg/kg doses. It is filed as functional. The procedure, abridged:
as §1

In experiment [10] the test system is Mus musculus. Briefly: Body weight difference the relation of the test animal to control animal weight was calculated at the 240 mg/kg doses. In kind it is functional. Put shortly:
as §1

Experiment [11] deals with Mus musculus. Nature of the experiment: Body weight difference the relation of the test animal to control animal weight was calculated at the 480 mg/kg doses. It is filed as functional. The procedure, abridged:
as §1

Experiment [12] relates to Mus musculus. Nature of the experiment: Body weight difference the relation of the test animal to control animal weight was calculated at the 60 mg/kg doses. It is filed as functional. The procedure, abridged:
as §1

The subject of experiment [13] is Mus musculus. Nature of the experiment: Tumor cell population at the end of treatment relative to its size at the beginning of the treatment was calculated at the 120 mg/kg doses. In kind it is functional. Put shortly:
as §1

Experiment [14] deals with Mus musculus. Nature of the experiment: Tumor cell population at the end of treatment relative to its size at the beginning of the treatment was calculated at the 240 mg/kg doses. In kind it is functional. The procedure, abridged:
as §1

Experiment [15] relates to Mus musculus. Briefly: Tumor cell population at the end of treatment relative to its size at the beginning of the treatment was calculated at the 480 mg/kg doses. In kind it is functional. The procedure, abridged: as §1
Experiment [16] concerns Mus musculus. Nature of the experiment: Tumor cell population at the end of treatment relative to its size at the beginning of the treatment was calculated at the 60 mg/kg doses. In kind it is functional. Put shortly:
as §1

For experiment [17], the system named is P388. Briefly: Compound was tested for antitumor activity against P388 lymphocytic leukemia at the dose 60 mg/kg. It is filed as functional, Mus musculus. Put shortly:
as §1

Experiment [18] deals with P388. Nature of the experiment: Compound was tested for antitumor activity against P388 lymphocytic leukemia at the dose 120 mg/kg. It is filed as functional, Mus musculus. Put shortly: as §1
Experiment [19] relates to P388. Nature of the experiment: Compound was tested for antitumor activity against P388 lymphocytic leukemia at the dose 480 mg/kg. It is filed as functional, Mus musculus. The procedure, abridged: as §1
A short description of experiment [20]: Rate constants were calculated for the compound by linear regression analysis.
Experiment [21] relates to P388. Nature of the experiment: Compound was tested for antitumor activity against P388 lymphocytic leukemia at the dose 240 mg/kg. In kind it is functional, Mus musculus. Put shortly:
as §1

For experiment [22], the system named is Mus musculus. Nature of the experiment: Body weight difference the relation of the test animal to control animal weight was calculated at the 15 mg/kg doses. It is filed as functional. Put shortly:
as §1

Experiment [23] relates to Mus musculus. Briefly: Body weight difference the relation of the test animal to control animal weight was calculated at the 30 mg/kg doses. In kind it is functional. The procedure, abridged:
as §1

The test system of experiment [24] is Mus musculus. Nature of the experiment: Tumor cell population at the end of treatment relative to its size at the beginning of the treatment was calculated at the 150 mg/kg doses. In kind it is functional. As to conditions: dose 15 mg/kg; in the assay text read “15 mg/kg doses” for “150 mg/kg doses”. Put shortly:
as §1

The test system of experiment [25] is Mus musculus. Nature of the experiment: Tumor cell population at the end of treatment relative to its size at the beginning of the treatment was calculated at the 30 mg/kgd oses. It is filed as functional. The conditions noted are these: dose 30 mg/kg. The procedure, abridged:
as §1

Experiment [26] concerns P388. Briefly: Compound was tested for antitumor activity against P388 lymphocytic leukemia at the dose 15 mg/kg. It is filed as functional, Mus musculus. The procedure, abridged:
as §1

Experiment [27] has as its system P388. Briefly: Compound was tested for antitumor activity against P388 lymphocytic leukemia at the dose 30 mg/kg. It is filed as functional, Mus musculus. Put shortly: as §1
Experiment [28] deals with Mus musculus. Briefly: Body weight difference the relation of the test animal to control animal weight was calculated at the 12.5 mg/kg doses. It is filed as functional. The procedure, abridged: as §1
Experiment [29] deals with Mus musculus. Briefly: Body weight difference the relation of the test animal to control animal weight was calculated at the 25 mg/kg doses. It is filed as functional. The procedure, abridged: as §1
Experiment [30] concerns Mus musculus. Briefly: Tumor cell population at the end of treatment relative to its size at the beginning of the treatment was calculated at the 25 mg/kg doses. It is filed as functional. The procedure, abridged:
as §1

The subject of experiment [31] is Mus musculus. Nature of the experiment: Tumor cell population at the end of treatment relative to its size at the beginning of the treatment was calculated at the 50 mg/kg doses. In kind it is functional. The procedure, abridged: as §1
For experiment [32], the system named is Mus musculus. Briefly: Tumor cell population at the end of treatment relative to its size at the beginning of the treatment was calculated at the 100 mg/kg doses. It is filed as functional. The procedure, abridged: as §1
Experiment [33] relates to Mus musculus. Briefly: Tumor cell population at the end of treatment relative to its size at the beginning of the treatment was calculated at the 12.5 mg/kg doses. In kind it is functional. The procedure, abridged:
as §1

The test system of experiment [34] is P388. Nature of the experiment: Compound was tested for antitumor activity against P388 lymphocytic leukemia at the dose 12.5 mg/kg. In kind it is functional, Mus musculus. Put shortly: as §1
The test system of experiment [35] is P388. Briefly: Compound was tested for antitumor activity against P388 lymphocytic leukemia at the dose 25 mg/kg. It is filed as functional, Mus musculus. Put shortly:
as §1

Molecules are shown by their SMILES.

As a reminder, the T/C is the result in the treated group divided by that in the control group, in per cent.

In the case of `CC(C)NC(=O)OCC1=C(COC(=O)NC(C)C)C(C)(C)N(C)C1c1ccccc1` (centres undefined), the BDW in experiment [1] is on record as -0.3 g; in experiment [2] it was -0.1 g; in experiment [3] it was -2.3 g; in experiment [4], 0.5 g. For the same compound, the T/C turned out to be 113% in experiment [5], 108% in [6], 107% in experiment [7] and 108% in experiment [8].

Take `CC(C)NC(=O)OCc1cn(C)c(-c2ccc(Cl)c(Cl)c2)c1COC(=O)NC(C)C`: the BDW in experiment [9] is -1.6 g; in experiment [10], -2.7 g; in [11] it was -3.6 g; in experiment [12], -0.8 g. The KE was -0.39 in experiment [13], 2.43 in experiment [14], 3.4 in experiment [15] and -1.15 in experiment [16]. For the same compound, the T/C in experiment [17] worked out at 117%; in experiment [18] it was 133%; in experiment [19] it was 169%; in experiment [21], 160%. For the same compound, the K' in experiment [20] was 0.00605 abs/time.

In the case of `COc1ccc(-c2c(COC(=O)NC(C)C)c(COC(=O)NC(C)C)cn2C)cc1`, the BDW was 0 g in experiment [22], 0.4 g in [23] and -0.8 g in [12]. Also, the KE in experiment [24] is -0.06; in [25] it was -0.08; in [16], 0.1. Besides, the T/C was 123% in experiment [26], 117% in [27] and 164% in [17]. Moreover, the K' in experiment [20] is 0.231 abs/time.

In the case of `CC(C)NC(=O)OCc1cn2c(c1COC(=O)NC(C)C)-c1cc(Cl)c(Cl)cc1CC2`, the BDW in experiment [9] is reported as -2.2 g; in experiment [10], -2.3 g; in [11], -3.2 g; in experiment [12], -0.4 g. In addition, the KE is -0.68 in experiment [13], 0.1 in experiment [14], 5.05 in experiment [15] and -1.54 in [16]. Further, the T/C in experiment [17] was determined as 86%; in experiment [18], 130%; in [19], 185%; in experiment [21], 137%. Moreover, in experiment [20], the K' is 0.00154 abs/time.

Regarding `CC(C)NC(=O)OCC1=C(COC(=O)NC(C)C)C(c2ccccc2)N(C)C1` (centres undefined), the BDW is listed as -2.2 g in experiment [1], 0 g in [28], -0.9 g in [29] and -2 g in experiment [4]. For the same compound, the KE in [30] is 0; in experiment [31], 0.53; in experiment [32], 5.18; in experiment [33], 0.84. For the same compound, the T/C in experiment [5] was 225%; in experiment [34] it was 121%; in experiment [35] it was 136%; in experiment [8], 145%.

Regarding `CC(C)NC(=O)OCC1=C(COC(=O)NC(C)C)[C@@H](c2ccccc2)N(C)[C@H]1c1ccccc1`, the BDW in experiment [1] is listed as -3 g; in experiment [28], 0 g; in [29] it was -1.2 g; in experiment [4] it was -2.3 g. Besides, the KE in experiment [30] is reported as 0.16; in experiment [31], 0.53; in experiment [32], 3.06; in [33], -0.9. The T/C in experiment [5] is 189%; in experiment [34], 120%; in experiment [35] it was 139%; in experiment [8], 145%.

`CC(C)NC(=O)OCC1=C(COC(=O)NC(C)C)C(c2ccc(Cl)c(Cl)c2)N(C)C1` (centres undefined): the BDW is reported as -1.6 g in experiment [9], -2.5 g in experiment [10] and -1.3 g in experiment [12]. The T/C is listed as 110% in experiment [17], 117% in experiment [18] and 119% in experiment [21].
